{"source": "ChEMBL document CHEMBL4400525", "about": "“Toward a treatment of diabesity: In vitro and in vivo evaluation of uncharged bromophenol derivatives as a new series of PTP1B inhibitors” (Eur J Med Chem, 2019)", "key": {"[1]": {"target": "T1, Tyrosine-protein phosphatase non-receptor type 11 (Homo sapiens, UniProt Q06124)", "T1 sequence (Q06124 whole entry)": "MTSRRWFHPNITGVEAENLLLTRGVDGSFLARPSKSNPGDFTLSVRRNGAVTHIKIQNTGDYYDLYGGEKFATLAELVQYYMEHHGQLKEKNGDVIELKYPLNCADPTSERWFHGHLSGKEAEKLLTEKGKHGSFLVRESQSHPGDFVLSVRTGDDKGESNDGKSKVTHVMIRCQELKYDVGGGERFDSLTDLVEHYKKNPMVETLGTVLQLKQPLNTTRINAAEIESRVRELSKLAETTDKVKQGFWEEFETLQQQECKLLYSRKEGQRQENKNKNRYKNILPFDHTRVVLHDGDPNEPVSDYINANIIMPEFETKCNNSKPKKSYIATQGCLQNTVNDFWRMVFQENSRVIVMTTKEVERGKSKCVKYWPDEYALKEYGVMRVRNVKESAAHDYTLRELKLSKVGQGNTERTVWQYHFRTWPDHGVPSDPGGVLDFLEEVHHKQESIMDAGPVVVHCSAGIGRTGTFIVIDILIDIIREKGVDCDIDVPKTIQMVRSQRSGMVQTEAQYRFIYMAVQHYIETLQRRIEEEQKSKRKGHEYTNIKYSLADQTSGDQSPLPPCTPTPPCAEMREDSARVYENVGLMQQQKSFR", "test": "Inhibition of SHP2 (unknown origin)"}, "[2]": {"target": "Receptor-type tyrosine-protein phosphatase F (Homo sapiens, UniProt P10586)", "sequence (P10586 whole entry)": "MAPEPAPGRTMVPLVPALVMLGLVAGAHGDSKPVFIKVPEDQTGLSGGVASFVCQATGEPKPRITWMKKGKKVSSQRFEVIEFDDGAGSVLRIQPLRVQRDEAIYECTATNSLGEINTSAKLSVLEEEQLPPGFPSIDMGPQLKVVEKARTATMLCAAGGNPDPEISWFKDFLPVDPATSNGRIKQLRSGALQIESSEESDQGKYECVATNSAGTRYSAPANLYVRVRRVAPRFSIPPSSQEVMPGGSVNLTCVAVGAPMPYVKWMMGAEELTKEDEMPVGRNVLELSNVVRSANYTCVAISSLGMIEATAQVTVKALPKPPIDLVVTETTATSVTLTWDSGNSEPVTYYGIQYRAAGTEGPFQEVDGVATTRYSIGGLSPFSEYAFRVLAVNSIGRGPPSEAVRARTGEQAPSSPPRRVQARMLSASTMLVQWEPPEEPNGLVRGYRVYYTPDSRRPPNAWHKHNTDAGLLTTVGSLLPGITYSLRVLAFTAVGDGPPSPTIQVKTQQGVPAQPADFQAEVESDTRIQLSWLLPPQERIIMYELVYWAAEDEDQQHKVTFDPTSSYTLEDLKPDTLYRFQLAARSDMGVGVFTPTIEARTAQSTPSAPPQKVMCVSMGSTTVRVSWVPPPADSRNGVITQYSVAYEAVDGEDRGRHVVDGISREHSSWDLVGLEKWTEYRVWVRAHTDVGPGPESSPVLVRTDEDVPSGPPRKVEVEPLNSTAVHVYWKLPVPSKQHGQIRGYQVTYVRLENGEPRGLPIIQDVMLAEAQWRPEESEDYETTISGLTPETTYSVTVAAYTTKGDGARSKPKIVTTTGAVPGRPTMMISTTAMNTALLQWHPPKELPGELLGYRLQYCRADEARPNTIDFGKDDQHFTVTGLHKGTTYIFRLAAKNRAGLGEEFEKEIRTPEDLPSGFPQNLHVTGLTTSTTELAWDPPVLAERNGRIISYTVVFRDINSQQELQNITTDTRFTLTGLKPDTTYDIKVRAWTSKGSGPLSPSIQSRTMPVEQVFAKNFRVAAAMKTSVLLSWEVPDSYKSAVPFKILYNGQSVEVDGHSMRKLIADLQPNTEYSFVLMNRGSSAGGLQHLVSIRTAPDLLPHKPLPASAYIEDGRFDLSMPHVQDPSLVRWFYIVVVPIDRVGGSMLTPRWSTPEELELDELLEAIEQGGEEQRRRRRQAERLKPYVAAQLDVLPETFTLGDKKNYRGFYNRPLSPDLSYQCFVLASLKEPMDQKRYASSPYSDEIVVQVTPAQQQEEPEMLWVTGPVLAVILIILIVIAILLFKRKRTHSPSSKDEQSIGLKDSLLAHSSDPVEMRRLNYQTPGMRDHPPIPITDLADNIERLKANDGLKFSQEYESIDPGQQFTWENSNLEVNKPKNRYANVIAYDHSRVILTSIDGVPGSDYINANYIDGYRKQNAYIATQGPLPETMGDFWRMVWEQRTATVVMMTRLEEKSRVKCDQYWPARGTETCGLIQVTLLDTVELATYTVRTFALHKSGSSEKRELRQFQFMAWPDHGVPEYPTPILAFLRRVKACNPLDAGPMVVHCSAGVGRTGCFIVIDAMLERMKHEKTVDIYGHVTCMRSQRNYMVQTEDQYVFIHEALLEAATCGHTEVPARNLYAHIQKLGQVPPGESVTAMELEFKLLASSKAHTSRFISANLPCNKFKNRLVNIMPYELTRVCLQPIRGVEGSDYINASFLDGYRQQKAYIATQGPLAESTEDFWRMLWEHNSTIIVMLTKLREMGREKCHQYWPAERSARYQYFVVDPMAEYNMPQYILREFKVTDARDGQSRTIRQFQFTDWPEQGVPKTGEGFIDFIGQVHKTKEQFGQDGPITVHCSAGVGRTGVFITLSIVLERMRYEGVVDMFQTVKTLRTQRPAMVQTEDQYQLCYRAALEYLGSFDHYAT", "test": "Inhibition of LAR (unknown origin)"}, "Homo sapiens": {"species": "Homo sapiens", "test": "Selectivity ratio of IC50 for SHP2 (unknown origin) to IC50 for GST-fused PTP1B catalytic domain (1 to 321 residues) (unknown origin) expressed in Escherichia coli"}, "[3]": {"target": "T2, Tyrosine-protein phosphatase non-receptor type 1 (Homo sapiens) (UniProt P18031)", "T2 sequence (whole entry)": "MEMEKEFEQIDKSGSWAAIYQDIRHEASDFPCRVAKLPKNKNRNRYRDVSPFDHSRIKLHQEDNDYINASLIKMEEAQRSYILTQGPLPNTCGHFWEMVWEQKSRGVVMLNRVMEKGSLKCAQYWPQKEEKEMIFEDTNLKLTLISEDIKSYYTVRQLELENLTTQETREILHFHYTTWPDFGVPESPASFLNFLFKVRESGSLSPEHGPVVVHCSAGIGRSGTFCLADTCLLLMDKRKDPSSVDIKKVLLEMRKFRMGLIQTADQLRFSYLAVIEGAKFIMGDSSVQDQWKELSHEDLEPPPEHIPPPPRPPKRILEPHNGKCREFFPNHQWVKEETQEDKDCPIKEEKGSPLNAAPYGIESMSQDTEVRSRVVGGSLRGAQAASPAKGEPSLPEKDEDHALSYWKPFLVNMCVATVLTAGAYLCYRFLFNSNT", "test": "(§1) Binding affinity to human PTP1B (1 to 321 residues) by surface plasmon resonance analysis", "in_short": "(§2)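 PTP1B was immobilized on an SPR chip and the ligand was injected at 6.25, 3.125, 1.562, 0.781 and 0.390 µM. The sensorgrams were curve-fitted to obtain ka and kd, and KD was calculated from these.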"}, "[4]": {"target": "T3, Tyrosine-protein phosphatase non-receptor type 1 (Homo sapiens, UniProt P18031)", "T3 sequence (P18031 whole entry)": "T2 sequence (whole entry)", "test": "as §1", "in_short": "as §2"}, "[5]": {"target": "T4, Tyrosine-protein phosphatase non-receptor type 1 (Mus musculus) (UniProt P35821)", "T4 sequence (whole entry)": "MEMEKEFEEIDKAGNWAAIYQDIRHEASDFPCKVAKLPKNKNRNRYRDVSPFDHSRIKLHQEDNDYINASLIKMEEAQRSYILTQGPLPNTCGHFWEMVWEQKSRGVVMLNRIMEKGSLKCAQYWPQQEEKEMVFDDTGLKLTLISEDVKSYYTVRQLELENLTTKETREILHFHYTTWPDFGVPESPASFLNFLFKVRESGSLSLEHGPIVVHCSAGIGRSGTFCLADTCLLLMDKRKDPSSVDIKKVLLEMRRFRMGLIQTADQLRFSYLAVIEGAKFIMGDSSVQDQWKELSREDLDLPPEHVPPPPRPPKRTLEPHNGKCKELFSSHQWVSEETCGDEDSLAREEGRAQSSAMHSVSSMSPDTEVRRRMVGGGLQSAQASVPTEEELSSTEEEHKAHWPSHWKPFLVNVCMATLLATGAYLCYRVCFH", "test": "Inhibition of PTP1B in mouse C2C12 cells assessed as suppression of PA-induced insulin resistance by measuring increase in insulin-mediated AKT phosphorylation at S473 residue preincubated for 1 hr followed by palmitic acid stimulation for 16 hrs and subsequent insulin addition measured after 30 mins by Western blot analysis", "format": "cell-based"}, "[6]": {"target": "T4, Tyrosine-protein phosphatase non-receptor type 1 (Mus musculus)", "test": "Inhibition of PTP1B in PA-stimulated mouse C2C12 cells assessed as increase in STAT3 phosphorylation at Y705 residue preincubated for 1 hr followed by palmitic acid stimulation for 16 hrs and measured by Western blot analysis", "format": "cell-based"}, "Mus musculus [7]": {"test_system": "Mus musculus", "test": "Antiobesity activity in BKS db mouse assessed as decrease in food intake at 100 mg/kg, po administered once daily for 5 weeks", "format": "functional, organism-based", "in_short": "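Diabetic BKS db mice, n = 8 per group, were given 100 mg/kg/day orally for five weeks. Vehicle- and metformin-treated db mice and vehicle-treated BKS mice served as controls. Food intake, water intake and body weight were followed weekly, and abdominal fat pads were weighed at the end. Values are mean ± SEM.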"}, "Mus musculus [8]": {"test_system": "Mus musculus", "test": "Antidiabetic activity in BKS db mouse assessed as improvement in insulin sensitivity by measuring decrease in glucose AUC at 100 mg/kg, po administered once daily for 2 weeks followed by insulin challenge and measured up to 120 mins by ITT", "format": "functional, organism-based", "in_short": "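In week 2 of treatment at 100 mg/kg/day p.o., an insulin tolerance test was run in db mice (n = 8) with 0.75 U/kg insulin. Blood glucose was followed over time and the area under the curve was calculated. Values are mean ± SEM.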"}, "[9]": {"test": "Acute toxicity in Kunming mouse assessed as effect on water intake at 500 to 2000 mg/kg, po administered as single dose measured for 1 week", "format": "organism-based", "conditions": "in vivo, 168 h"}, "[10]": {"test": "Acute toxicity in Kunming mouse assessed as change in body weight at 500 to 2000 mg/kg, po administered as single dose measured for 1 week", "format": "organism-based", "conditions": "in vivo, 168 h"}, "[11]": {"test": "Sub-acute toxicity in Kunming mouse assessed as structural changes in heart at 1000 mg/kg, po administered once daily for 14 days measured 24 hrs post last dose by gomori staining based histological analysis", "format": "organism-based", "conditions": "in vivo", "in_short": "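After 14 days of oral dosing at 1000 mg/kg body wt per day, with vehicle-treated controls, liver, heart, kidney and lung sections were Gomori-stained. Sections were examined for histological structure and cell size.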"}, "[12]": {"test": "Cmax in specific pathogen free Sprague-Dawley rat at 2 mg/kg, iv measured after 5 mins by LC-MS/MS analysis", "format": "ADME, organism-based", "parameters": "dose 2 mg/kg, route intravenous", "conditions": "in vivo"}, "[13]": {"test": "Mean residence time in specific pathogen free Sprague-Dawley rat at 2 mg/kg, iv or 10 mg/kg, po by LC-MS/MS analysis", "format": "ADME, organism-based", "conditions": "in vivo"}, "[14]": {"test": "Half life in specific pathogen free Sprague-Dawley rat at 2 mg/kg, iv or 10 mg/kg, po by LC-MS/MS analysis", "format": "ADME, organism-based", "conditions": "in vivo"}, "[15]": {"test": "Oral bioavailability in specific pathogen free Sprague-Dawley rat at 10 mg/kg by LC-MS/MS analysis", "format": "ADME, organism-based", "conditions": "in vivo"}, "[16]": {"test": "Tmax in specific pathogen free Sprague-Dawley rat at 2 mg/kg, iv by LC-MS/MS analysis", "format": "ADME, organism-based", "conditions": "in vivo"}}, "note": "Calls of active or inactive are those of the source. The calls are words filed in the database; no cut-off is given here."}
{"smiles": "CCOc1ccc(Oc2ccc(-c3cnc(-c4cc(O)c(O)c(Br)c4Br)o3)cc2)cc1", "values": [{"measurement": "IC50", "setting": "[1]", "value": "> 36.8", "unit": "µM"}, {"measurement": "IC50", "setting": "[2]", "value": "> 36.8", "unit": "µM"}, {"measurement": "Ratio IC50", "setting": "Homo sapiens", "value": "20 to 200"}, {"measurement": "Activity", "setting": "[3]", "value": "Dose-dependent effect"}, {"measurement": "Kd", "setting": "[4]", "value": 2.24, "unit": "µM"}, {"measurement": "inhibition", "setting": "[5]", "value": "Dose-dependent effect"}, {"measurement": "inhibition", "setting": "[6]", "value": "Dose-dependent effect"}, {"measurement": "Activity", "setting": "Mus musculus [7]", "value": "Active"}, {"measurement": "Activity", "setting": "Mus musculus [8]", "value": "Active"}, {"measurement": "Activity", "setting": "[9]", "value": "Non-Toxic"}, {"measurement": "Activity", "setting": "[10]", "value": "Non-Toxic"}, {"measurement": "Activity", "setting": "[11]", "value": "Non-Toxic"}, {"measurement": "Cmax", "setting": "[12]", "value": 3.35, "unit": "µM"}, {"measurement": "MRT", "setting": "[13]", "value": 34.8, "unit": "min"}, {"measurement": "half-life", "setting": "[14]", "value": 24, "unit": "min"}, {"measurement": "bioavailability", "setting": "[15]", "value": 8.31, "unit": "%"}, {"measurement": "Tmax", "setting": "[16]", "value": 5, "unit": "min"}]}
